Data published in ChEMBL document CHEMBL2029265, “2-(Pyrrolidin-1-yl)ethyl-3,4-dihydroisoquinolin-1(2H)-one derivatives as potent and selective histamine-3 receptor antagonists” (J Med Chem, 2012).

Legend:
[1] = Apparent permeability from apical to basolateral side of human Caco2 cells; type: ADME, cell-based; conditions: Caco-2
Outline: (§1)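 Permeability was measured across Caco-2 epithelial monolayers in both the apical→basolateral and basolateral→apical directions. Apparent permeability is reported in 10−6 cm/s, and a directional ratio (B→A over A→B) was derived.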

Liver = assay: Metabolic stability in beagle dog liver microsomes assessed as GSH adduct formation at 1 uM after 30 mins in presence of NADPH and UDPGA; type: ADME, Canis lupus familiaris, Microsome; conditions: 0.5 h
Outline: (§2)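 Incubations used liver microsomes with NADPH + UDPGA. Glutathione adduct formation was monitored.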

[2] = molecular target: 5-hydroxytryptamine receptor 6 (Homo sapiens, UniProt P50406); assay: Binding affinity to 5-HT6 receptor
Histamine H2 receptor = Histamine H2 receptor (Homo sapiens, UniProt P25021); assay: Binding affinity to H2 receptor
Cytochrome P450 2C9 = Cytochrome P450 2C9 (Homo sapiens, UniProt P11712); assay: Inhibition of CYP2C9 in human liver microsomes up to 100 uM; type: ADME, Microsome
Outline: (§3)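 Human liver microsomes were incubated with test article at varying concentrations up to 100 μM. Activities measured were CYP1A2, 2A6, 2B6, 2C8, 2C9, 2C19 and 2D6, plus CYP3A4 via midazolam 1′-hydroxylation and via testosterone 6β-hydroxylation.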

Cytochrome P450 2A6 = Cytochrome P450 2A6 (Homo sapiens, UniProt P11509); assay: Inhibition of CYP2A6 in human liver microsomes up to 100 uM; type: ADME, Microsome; outline: as §3
D(2) dopamine receptor = D(2) dopamine receptor (Homo sapiens, UniProt P14416); assay: Binding affinity to D2 receptor
Cytochrome P450 2B6 = Cytochrome P450 2B6 (Homo sapiens, UniProt P20813); assay: Inhibition of CYP2B6 in human liver microsomes up to 100 uM; type: ADME, Microsome; outline: as §3
[3] = Apparent permeability from basolateral to apical side of human Caco2 cells; type: ADME, cell-based; conditions: Caco-2; outline: as §1
[4] = Half life in Sprague-Dawley rat liver microsomes at 1 uM after 30 mins in presence of NADPH and UDPGA; type: ADME, Microsome
Outline: (§4)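 Liver microsomes from rat, dog, monkey and human were incubated with phase I + II cofactors (NADPH + UDPGA). Half-life was measured in minutes.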

[5] = Metabolic stability in cynomolgus monkey liver microsomes assessed as GSH adduct formation at 1 uM after 30 mins in presence of NADPH and UDPGA; type: ADME, Macaca fascicularis, Microsome; conditions: 0.5 h; outline: as §2
Cytochrome P450 1A2 = Cytochrome P450 1A2 (Homo sapiens, UniProt P05177); assay: Inhibition of CYP1A2 in human liver microsomes up to 100 uM; type: ADME, Microsome; outline: as §3
Plasma = assay: AUC (0 to infinity) in rat plasma at 10 mg/kg, po; type: ADME, organism-based; parameters: time infinity, dose 10 mg/kg, route oral; conditions: in vivo
Cytochrome P450 2D6 = Cytochrome P450 2D6 (Homo sapiens, UniProt P10635); assay: Inhibition of CYP2D6 in human liver microsomes up to 100 uM; type: ADME, Microsome; outline: as §3
[6] = molecular target: T1, Alpha-2A adrenergic receptor (Homo sapiens, UniProt P08913); assay: Binding affinity to alpha-2A receptor
T1 sequence (P08913 whole entry): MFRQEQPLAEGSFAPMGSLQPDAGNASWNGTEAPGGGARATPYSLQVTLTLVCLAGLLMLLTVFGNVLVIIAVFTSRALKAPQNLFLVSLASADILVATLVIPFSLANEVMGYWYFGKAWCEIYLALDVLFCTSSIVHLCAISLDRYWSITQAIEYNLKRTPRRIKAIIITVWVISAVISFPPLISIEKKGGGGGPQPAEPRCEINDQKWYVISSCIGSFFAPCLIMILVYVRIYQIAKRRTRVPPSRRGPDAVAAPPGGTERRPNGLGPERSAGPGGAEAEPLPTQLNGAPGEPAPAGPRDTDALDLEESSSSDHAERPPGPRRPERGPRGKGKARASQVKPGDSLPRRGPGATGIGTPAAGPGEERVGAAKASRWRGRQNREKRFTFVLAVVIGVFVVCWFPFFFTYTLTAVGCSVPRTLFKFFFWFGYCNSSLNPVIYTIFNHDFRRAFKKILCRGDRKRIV

[7] = Half life in beagle dog liver microsomes at 1 uM after 30 mins in presence of NADPH and UDPGA; type: ADME, Canis lupus familiaris, Microsome; outline: as §4
[8] = molecular target: T2, 5-hydroxytryptamine receptor 1A (Homo sapiens, UniProt P08908); assay: Binding affinity to 5-HT1A receptor
T2 sequence (P08908 whole entry): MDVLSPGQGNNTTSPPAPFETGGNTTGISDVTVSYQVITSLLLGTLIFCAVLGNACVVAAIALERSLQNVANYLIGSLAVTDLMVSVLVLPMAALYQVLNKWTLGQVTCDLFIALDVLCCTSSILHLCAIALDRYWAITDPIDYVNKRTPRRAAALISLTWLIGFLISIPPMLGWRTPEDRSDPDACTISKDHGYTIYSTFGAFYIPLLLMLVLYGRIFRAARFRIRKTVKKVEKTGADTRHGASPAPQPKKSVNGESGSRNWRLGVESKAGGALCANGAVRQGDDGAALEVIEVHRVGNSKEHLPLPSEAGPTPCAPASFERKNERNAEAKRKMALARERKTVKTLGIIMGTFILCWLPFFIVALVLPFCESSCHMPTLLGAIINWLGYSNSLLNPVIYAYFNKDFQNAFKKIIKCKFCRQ

[9] = molecular target: Sodium-dependent dopamine transporter (Homo sapiens, UniProt Q01959); assay: Binding affinity to DAT
[10] = Fraction unbound in rat plasma; type: ADME, cell-free
Outline: (§5)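 Free fraction in human and rat plasma was determined by ultrafiltration.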

Cytochrome P450 3A4 [11] = molecular target: T3, Cytochrome P450 3A4 (Homo sapiens, UniProt P08684); assay: Inhibition of CYP3A4 in human liver microsomes up to 100 uM; type: ADME, Microsome; outline: as §3
[12] = Fraction unbound in human plasma; type: ADME, cell-free; outline: as §5
[13] = Half life in human liver microsomes at 1 uM after 30 mins in presence of NADPH and UDPGA; type: ADME, Microsome; outline: as §4
Liver microsomes [14] = assay: Metabolic stability in Sprague-Dawley rat liver microsomes assessed as GSH adduct formation at 1 uM after 30 mins in presence of NADPH and UDPGA; type: ADME, Microsome; conditions: 0.5 h; outline: as §2
[15] = molecular target: Sodium-dependent serotonin transporter (Homo sapiens, UniProt P31645); assay: Binding affinity to 5-HT transporter
[16] = Binding affinity to human alpha1-acid glycoprotein; type: ADME
Outline: (§6)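 Binding to human serum albumin and to α1-acid glycoprotein was assessed by Biacore analysis.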

Histamine H3 receptor [17] = molecular target: T4, Histamine H3 receptor (Homo sapiens, UniProt Q9Y5N1); assay: Inverse agonist activity at human H3 receptor expressed in HEK293T cells assessed as inhibition of {35S]GTPgamma binding; type: cell-based, HEK-293T
Outline: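 Basal [35S]GTPγS binding was measured in membranes from HEK cells expressing human H3 receptor, across a range of concentrations. EC50 and maximal inhibition relative to basal binding were derived.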

Albumin = Albumin (Homo sapiens, UniProt P02768); assay: Binding affinity to human serum albumin; type: ADME; conditions: isolated protein; outline: as §6
Cytochrome P450 2C8 = Cytochrome P450 2C8 (Homo sapiens, UniProt P10632); assay: Inhibition of CYP2C8 in human liver microsomes up to 100 uM; type: ADME, Microsome; outline: as §3
Brain = assay: AUC (0 to infinity) in rat brain at 10 mg/kg, po; type: ADME, organism-based; parameters: dose 10 mg/kg, route oral, time infinity; conditions: in vivo
Outline: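 Rats were dosed orally at 10 mg/kg. AUC0→∞ was determined in both brain and plasma, and the brain/plasma ratio was calculated from the two AUCs.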

Cytochrome P450 3A4 [18] = molecular target: T3, Cytochrome P450 3A4; assay: Inhibition of CYP3A4-mediated midazolam-1'-hydroxylation activity in human liver microsomes at 100 uM; type: ADME, Microsome; outline: as §3
[19] = molecular target: 5-hydroxytryptamine receptor 2B (Homo sapiens, UniProt P41595); assay: Binding affinity to 5-HT2B receptor
Cytochrome P450 2C19 = Cytochrome P450 2C19 (Homo sapiens, UniProt P33261); assay: Inhibition of CYP2C19 in human liver microsomes up to 100 uM; type: ADME, Microsome; outline: as §3
[20] = Ratio of Brain AUC (0 to infinity) to plasma AUC (0 to infinity) in rat at 10 mg/kg, po; type: ADME, organism-based; parameters: dose 10 mg/kg, route oral; conditions: read-out: BPR
Outline: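 Rats dosed orally at 10 mg/kg; brain and plasma AUC0→∞ measured, ratio taken as brain/plasma. Oral vehicle 2% Tween/0.5% methyl cellulose in water.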

[21] = Half life in cynomolgus monkey liver microsomes at 1 uM after 30 mins in presence of NADPH and UDPGA; type: ADME, Macaca fascicularis, Microsome; outline: as §4
Liver microsomes [22] = assay: Metabolic stability in human liver microsomes assessed as GSH adduct formation at 1 uM after 30 mins in presence of NADPH and UDPGA; type: ADME, Microsome; conditions: 0.5 h; outline: as §2
Histamine H3 receptor [23] = molecular target: T4, Histamine H3 receptor; assay: Displacement of [3H]-(R)-alpha-methylhistamine from human H3 receptor expressed in HEK293T cells after 120 mins by scintillation counting; type: cell-based, HEK-293T
Histamine H1 receptor = Histamine H1 receptor (Homo sapiens, UniProt P35367); assay: Binding affinity to H1 receptor
Cytochrome P450 3A4 [24] = molecular target: T3, Cytochrome P450 3A4; assay: Inhibition of CYP3A4-mediated testosterone-6beta-hydroxylation activity in human liver microsomes at 100 uM; type: ADME, Microsome; outline: as §3

T3 sequence (P08684 whole entry): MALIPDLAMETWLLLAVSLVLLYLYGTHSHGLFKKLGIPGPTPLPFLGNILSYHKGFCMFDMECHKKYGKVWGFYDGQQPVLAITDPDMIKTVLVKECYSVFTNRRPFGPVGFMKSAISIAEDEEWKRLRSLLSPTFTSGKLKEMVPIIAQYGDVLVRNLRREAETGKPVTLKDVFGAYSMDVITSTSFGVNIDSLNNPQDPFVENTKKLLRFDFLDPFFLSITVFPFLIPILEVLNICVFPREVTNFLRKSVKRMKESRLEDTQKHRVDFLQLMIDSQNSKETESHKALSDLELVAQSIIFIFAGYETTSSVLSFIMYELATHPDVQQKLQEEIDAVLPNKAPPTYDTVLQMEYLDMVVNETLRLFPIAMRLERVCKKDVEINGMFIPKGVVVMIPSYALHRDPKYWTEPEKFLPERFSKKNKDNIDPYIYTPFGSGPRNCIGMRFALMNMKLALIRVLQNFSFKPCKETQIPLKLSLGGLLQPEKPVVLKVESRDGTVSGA
T4 sequence (Q9Y5N1 whole entry): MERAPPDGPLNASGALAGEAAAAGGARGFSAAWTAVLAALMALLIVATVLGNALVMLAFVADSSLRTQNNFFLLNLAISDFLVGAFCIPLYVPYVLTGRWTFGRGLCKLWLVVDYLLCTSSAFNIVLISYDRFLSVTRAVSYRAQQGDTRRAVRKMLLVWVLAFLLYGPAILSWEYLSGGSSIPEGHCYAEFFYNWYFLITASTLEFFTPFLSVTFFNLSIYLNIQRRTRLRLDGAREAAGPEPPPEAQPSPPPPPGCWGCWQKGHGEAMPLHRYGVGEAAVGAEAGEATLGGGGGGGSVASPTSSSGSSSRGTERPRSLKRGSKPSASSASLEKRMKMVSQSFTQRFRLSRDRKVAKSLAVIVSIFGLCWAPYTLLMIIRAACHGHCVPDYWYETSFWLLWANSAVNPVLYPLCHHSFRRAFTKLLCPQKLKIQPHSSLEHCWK
D(2) dopamine receptor, sequence (P14416 whole entry): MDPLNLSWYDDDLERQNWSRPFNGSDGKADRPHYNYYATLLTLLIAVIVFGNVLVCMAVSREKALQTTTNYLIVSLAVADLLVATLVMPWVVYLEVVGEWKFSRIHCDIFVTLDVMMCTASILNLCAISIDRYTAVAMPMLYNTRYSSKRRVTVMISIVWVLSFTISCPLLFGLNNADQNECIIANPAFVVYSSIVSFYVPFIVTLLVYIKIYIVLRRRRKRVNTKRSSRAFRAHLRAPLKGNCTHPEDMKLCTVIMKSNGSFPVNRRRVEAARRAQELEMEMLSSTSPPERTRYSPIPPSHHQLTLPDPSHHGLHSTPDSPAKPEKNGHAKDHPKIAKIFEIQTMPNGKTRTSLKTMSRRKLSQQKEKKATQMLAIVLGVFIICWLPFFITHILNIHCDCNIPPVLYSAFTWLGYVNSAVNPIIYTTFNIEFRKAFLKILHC
Cytochrome P450 2B6, sequence (P20813 whole entry): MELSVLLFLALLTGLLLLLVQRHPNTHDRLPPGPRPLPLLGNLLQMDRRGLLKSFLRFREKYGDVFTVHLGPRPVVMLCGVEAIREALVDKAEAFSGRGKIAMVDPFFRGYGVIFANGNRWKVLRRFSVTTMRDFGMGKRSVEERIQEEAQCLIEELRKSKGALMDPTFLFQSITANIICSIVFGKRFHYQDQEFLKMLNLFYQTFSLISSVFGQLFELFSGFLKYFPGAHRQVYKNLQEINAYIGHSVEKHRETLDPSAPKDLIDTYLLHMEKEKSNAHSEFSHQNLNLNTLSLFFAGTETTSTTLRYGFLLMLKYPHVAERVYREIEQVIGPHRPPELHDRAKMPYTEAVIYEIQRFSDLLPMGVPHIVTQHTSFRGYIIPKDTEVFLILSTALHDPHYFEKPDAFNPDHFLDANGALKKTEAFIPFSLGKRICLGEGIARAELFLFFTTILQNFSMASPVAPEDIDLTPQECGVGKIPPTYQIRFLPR
Cytochrome P450 1A2, sequence (P05177 whole entry): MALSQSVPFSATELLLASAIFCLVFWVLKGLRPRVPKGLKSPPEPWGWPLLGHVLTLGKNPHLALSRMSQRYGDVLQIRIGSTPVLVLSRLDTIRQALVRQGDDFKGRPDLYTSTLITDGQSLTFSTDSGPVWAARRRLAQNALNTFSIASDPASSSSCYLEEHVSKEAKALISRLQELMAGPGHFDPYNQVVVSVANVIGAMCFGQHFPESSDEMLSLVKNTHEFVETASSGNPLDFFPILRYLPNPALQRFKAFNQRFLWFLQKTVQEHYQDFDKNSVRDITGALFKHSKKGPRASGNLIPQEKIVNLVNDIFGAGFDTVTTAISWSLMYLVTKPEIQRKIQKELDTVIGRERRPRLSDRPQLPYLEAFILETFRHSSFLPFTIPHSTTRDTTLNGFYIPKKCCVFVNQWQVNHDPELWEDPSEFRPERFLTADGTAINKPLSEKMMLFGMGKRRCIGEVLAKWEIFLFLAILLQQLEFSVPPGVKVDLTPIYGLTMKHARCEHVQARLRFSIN
5-hydroxytryptamine receptor 2B, sequence (P41595 whole entry): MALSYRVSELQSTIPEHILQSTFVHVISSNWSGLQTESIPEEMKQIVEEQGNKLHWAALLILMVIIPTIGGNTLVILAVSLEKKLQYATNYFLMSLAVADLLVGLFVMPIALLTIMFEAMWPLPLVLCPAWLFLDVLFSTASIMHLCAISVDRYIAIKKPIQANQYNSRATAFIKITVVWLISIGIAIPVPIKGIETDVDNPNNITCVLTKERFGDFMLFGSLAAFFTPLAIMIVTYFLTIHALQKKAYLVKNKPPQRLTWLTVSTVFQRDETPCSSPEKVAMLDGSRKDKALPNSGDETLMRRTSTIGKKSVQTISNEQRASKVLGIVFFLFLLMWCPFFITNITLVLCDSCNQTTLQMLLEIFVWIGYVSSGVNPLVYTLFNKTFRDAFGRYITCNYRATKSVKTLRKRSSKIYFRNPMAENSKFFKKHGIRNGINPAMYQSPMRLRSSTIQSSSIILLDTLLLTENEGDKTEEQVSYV
Albumin, sequence (P02768 whole entry): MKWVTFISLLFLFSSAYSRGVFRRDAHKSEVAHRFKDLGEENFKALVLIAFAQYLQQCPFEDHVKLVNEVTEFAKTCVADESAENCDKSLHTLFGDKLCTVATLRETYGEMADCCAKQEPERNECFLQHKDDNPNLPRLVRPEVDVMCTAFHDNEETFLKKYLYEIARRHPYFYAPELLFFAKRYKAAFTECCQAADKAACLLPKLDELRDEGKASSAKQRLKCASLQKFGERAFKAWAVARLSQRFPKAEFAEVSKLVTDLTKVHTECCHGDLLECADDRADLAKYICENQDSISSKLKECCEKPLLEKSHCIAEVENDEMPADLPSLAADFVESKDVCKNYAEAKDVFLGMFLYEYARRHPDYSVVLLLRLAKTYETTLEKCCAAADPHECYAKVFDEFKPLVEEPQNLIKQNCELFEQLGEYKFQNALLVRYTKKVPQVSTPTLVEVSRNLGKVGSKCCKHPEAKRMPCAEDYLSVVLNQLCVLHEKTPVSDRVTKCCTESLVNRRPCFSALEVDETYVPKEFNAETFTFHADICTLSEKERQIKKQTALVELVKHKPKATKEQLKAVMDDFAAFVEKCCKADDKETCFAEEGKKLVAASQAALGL
5-hydroxytryptamine receptor 6, sequence (P50406 whole entry): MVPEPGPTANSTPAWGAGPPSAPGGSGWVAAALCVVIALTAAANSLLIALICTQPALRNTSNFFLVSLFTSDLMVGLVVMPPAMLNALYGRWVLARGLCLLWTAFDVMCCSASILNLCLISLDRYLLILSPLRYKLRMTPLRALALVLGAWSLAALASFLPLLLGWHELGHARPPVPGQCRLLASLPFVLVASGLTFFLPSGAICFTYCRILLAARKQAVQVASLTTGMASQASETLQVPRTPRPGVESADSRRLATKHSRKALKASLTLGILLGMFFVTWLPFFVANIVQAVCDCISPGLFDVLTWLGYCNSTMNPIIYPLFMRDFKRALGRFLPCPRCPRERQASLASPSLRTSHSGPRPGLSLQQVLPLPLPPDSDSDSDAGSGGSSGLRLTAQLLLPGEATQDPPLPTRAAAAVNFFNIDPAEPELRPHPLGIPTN
Cytochrome P450 2C8, sequence (P10632 whole entry): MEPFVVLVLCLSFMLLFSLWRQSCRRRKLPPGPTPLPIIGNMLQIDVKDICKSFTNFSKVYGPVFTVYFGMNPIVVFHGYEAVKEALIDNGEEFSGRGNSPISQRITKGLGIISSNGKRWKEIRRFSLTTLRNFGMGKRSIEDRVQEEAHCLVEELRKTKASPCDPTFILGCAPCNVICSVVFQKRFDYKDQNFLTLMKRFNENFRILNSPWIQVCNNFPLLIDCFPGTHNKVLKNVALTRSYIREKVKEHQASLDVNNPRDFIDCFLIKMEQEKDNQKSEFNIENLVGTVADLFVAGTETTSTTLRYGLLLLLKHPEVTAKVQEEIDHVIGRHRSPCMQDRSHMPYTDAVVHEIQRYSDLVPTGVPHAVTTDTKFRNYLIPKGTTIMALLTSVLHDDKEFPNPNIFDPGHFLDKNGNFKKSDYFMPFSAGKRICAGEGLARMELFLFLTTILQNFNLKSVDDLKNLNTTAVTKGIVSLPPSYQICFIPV
Histamine H2 receptor, sequence (P25021 whole entry): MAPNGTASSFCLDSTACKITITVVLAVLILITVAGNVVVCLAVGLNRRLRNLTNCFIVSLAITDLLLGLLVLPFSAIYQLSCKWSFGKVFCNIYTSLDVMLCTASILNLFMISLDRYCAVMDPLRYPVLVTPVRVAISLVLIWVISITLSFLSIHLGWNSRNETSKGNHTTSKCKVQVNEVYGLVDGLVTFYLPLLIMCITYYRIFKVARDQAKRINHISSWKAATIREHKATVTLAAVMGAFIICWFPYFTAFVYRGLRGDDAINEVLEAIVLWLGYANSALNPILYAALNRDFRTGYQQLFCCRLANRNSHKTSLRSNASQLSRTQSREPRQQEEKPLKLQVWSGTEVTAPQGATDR

Question: For `CN(C)C(=O)c1ccc(-c2ccc3c(c2)CCN(CCN2CCCC2)C3=O)cc1`, which Papp A→B [1] is on record?
Answer: 12.1 ×10⁻⁶ cm/s

Question: And the Stability (Liver)?
Answer: Stable

Question: What about the Ki [2] of the same compound?
Answer: > 10 µM

Question: What about the Ki (Histamine H2 receptor) of the same compound?
Answer: > 55 µM

Question: What about the “inhibition (INH)” value (Cytochrome P450 2C9) of the same compound?
Answer: Not Active

Question: What about the “inhibition (INH)” value (Cytochrome P450 2A6) of the same compound?
Answer: Not Active

Question: And the Ki (D(2) dopamine receptor)?
Answer: > 10 µM

Question: What about the “inhibition (INH)” value (Cytochrome P450 2B6) of the same compound?
Answer: Not Active

Question: What about the Papp B→A [3] of the same compound?
Answer: 31.1 ×10⁻⁶ cm/s

Question: And the half-life at 1 µM [4]?
Answer: 26 min

Question: What about the Stability [5] of the same compound?
Answer: Stable

Question: What about the “inhibition (INH)” value (Cytochrome P450 1A2) of the same compound?
Answer: Not Active

Question: What about the AUC (Plasma) of the same compound?
Answer: 2369 ng·h/g

Question: And the “inhibition (INH)” value (Cytochrome P450 2D6)?
Answer: Not Active

Question: And the Ki [6]?
Answer: > 3 µM

Question: What about the half-life at 1 µM [7] of the same compound?
Answer: 47 min

Question: What about the Ki [8] of the same compound?
Answer: 8.67 µM

Question: What about the Ki [9] of the same compound?
Answer: > 10 µM

Question: What about the fraction unbound [10] of the same compound?
Answer: 0.5

Question: And the “inhibition (INH)” value (Cytochrome P450 3A4 [11])?
Answer: Not Active

Question: What about the fraction unbound [12] of the same compound?
Answer: 0.59

Question: And the half-life at 1 µM [13]?
Answer: 69 min

Question: What about the Stability (Liver microsomes [14]) of the same compound?
Answer: Stable

Question: And the Ki [15]?
Answer: > 3 µM

Question: And the Activity [16]?
Answer: Toxic

Question: And the EC50 (Histamine H3 receptor [17])?
Answer: 0.0107 µM

Question: And the Activity (Albumin)?
Answer: Toxic

Question: What about the “inhibition (INH)” value (Cytochrome P450 2C8) of the same compound?
Answer: Not Active

Question: What about the AUC (Brain) of the same compound?
Answer: 642 ng·h/g

Question: What about the “inhibition (INH)” value (Cytochrome P450 3A4 [18]) of the same compound?
Answer: Not Active

Question: And the Ki [19]?
Answer: > 10 µM

Question: What about the “inhibition (INH)” value (Cytochrome P450 2C19) of the same compound?
Answer: Not Active

Question: And the Kp [20]?
Answer: 0.27

Question: What about the half-life at 1 µM [21] of the same compound?
Answer: > 60 min

Question: What about the Stability (Liver microsomes [22]) of the same compound?
Answer: Stable

Question: What about the Ki (Histamine H3 receptor [23]) of the same compound?
Answer: 0.0009 µM

Question: What about the Ki (Histamine H1 receptor) of the same compound?
Answer: > 10 µM

Question: And the “inhibition (INH)” value (Cytochrome P450 3A4 [24])?
Answer: Not Active
